Measurements taken from ChEMBL document CHEMBL4513216, “Probing the Open Global Health Chemical Diversity Library for Multistage-Active Starting Points for Next-Generation Antimalarials” (ACS Infect Dis, 2020).

Experiment: Toxicity liver stage against HepG2, at 10uM
Type: cell-based
Set-up: test concentration 10 uM, cell line HepG2-A16-CD81EGFP
Conditions: human, HepG2-A16-CD81EGFP cells; read-out: INHIBITION
Procedure, shortened: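 Uninfected HepG2-A16-CD81EGFP cells, 3 × 10^3 per well, 1536-well, plated on prespotted compound at 10 μM final, parasite-free screening media added to match infected plates; puromycin 10 μM positive, DMSO 0.5% negative; run in parallel with 48 h PbLuc assay at 37 °C, 5% CO2; viability by CellTiter-Glo luminescence, normalized to controls.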

Point of comparison: `CCN(C)C(=O)c1cnc(-c2noc3cc(N4CCCCC4)ccc23)s1`, cytotoxicity at 10 µM 48.6%. Against it:
- CCOCC1c2c(ncn2C(C)C)CCN1C(=O)C1CC1 (stereo not given) — lower, 10.5%
- Cc1ccc(C(=O)N2C[C@@H]3CN(c4ncccn4)C[C@@H]3C2)cn1 — lower, 6.86%
- CCn1cc(CNC(=O)c2nn(CC)cc2Br)cn1 — lower, 47.1%
- c1cnc(N2CCC(c3csc(Nc4cnccn4)n3)CC2)nc1 — lower, 34%
- Fc1cccc(Nc2nc(N3CCCC3)nc3c2CNCC3)c1 — lower, -18%
- NCC(=O)N1CCC(c2cccc(Oc3ccccc3)n2)CC1 — lower, 9.43%
- CC(C)C1=NOC2(CCN(Cc3c[nH]c4ccccc34)CC2)C1 — lower, 3.46%
- CC(C)CSCCN1CCCN(S(C)(=O)=O)CC1 — lower, -8.17%
- CCN(CC)c1ncc(Cl)c(C(=O)NC2CCc3nccn3C2)n1 (stereo not given) — lower, -49.5%
- COc1ccc(CNCCC(=O)N2CCc3sccc3C2)cc1O — lower, 4.48%
- CN(Cc1ccccc1F)Cc1cc2c(cc1Br)OCCO2 — lower, -139%
- CC(C)(C)n1ncc(NCCc2ccccc2C(F)(F)F)c(Cl)c1=O — higher, 57%
- CC(C)c1nnc(NC(=O)Cc2csc(-c3nnc[nH]3)n2)s1 — lower, -47.2%
- O=C(NC1CCC(N2C(=O)CCC2=O)CC1)c1c[nH]c2ccccc12 (stereo not given) — lower, -2.06%
- O=S(=O)(c1ccc(Cl)cc1)N1CCN(CCCn2ccnc2)CC1 — lower, -6.18%
- CCSc1cc(C(=O)NCc2ccc(C(=O)NC)cc2)ccn1 — lower, 32.6%
- Clc1cc(CN2CCCC(Cn3cncn3)C2)c2ncccc2c1 (stereo not given) — lower, 6.64%
- O=S(=O)(N1CCOCC1)N1CCc2sccc2C1 — lower, -92.3%
- c1ccc(N2CCCC2)c(NCc2ccncc2)c1 — lower, -0.289%
- CCN1CCN(c2ccc(C(=O)NCCOC)cc2F)CC1 — lower, 1.12%
- CN1CCN(C2CCN(c3cnc4ccccc4n3)CC2)C1=O — lower, 27.4%
- O=C(NCc1nnc2n1CCC2)N1CCC2(CCCCC2)CC1 — lower, 11%
- Cc1nc(-c2ccccc2)nc2c1CCN(Cc1nccn1C)CC2 — lower, -118%
- CC(=O)NCC(=O)N1CCN(Cc2ccncc2)c2ncccc2C1 — lower, -90.3%
- Cc1cccc(CN2CC[C@H]3C[C@@H](C)O[C@@H]3C2)n1 — lower, -65.5%
- CC[C@@H](C)[C@@H](N)C(=O)Nc1cccc(-c2cnc(N(C)C)nc2)c1 — lower, -4.78%
- COc1ccc2c(c1)OCC(Cc1ccc(N)nc1C)C2 (stereo not given) — lower, 21.8%
- COC(=O)N1CCC2(CC1)N=C(CCC(C)C)NC2=O — lower, -2.77%
- FC(F)(F)c1ccccc1CCC1CCCN(Cc2cscn2)C1 (stereo not given) — lower, 2.28%
- COCc1noc(-c2ccc(N3CCC[C@H]3CO)nc2)n1 — lower, -8.26%
- Cc1noc(-c2ccc(N3CCC(C(=O)N4CCCC4)CC3)nc2)n1 — lower, 6.5%
- COc1ccnc(CN2CCCC(CCc3ccccc3)C2)c1OC (stereo not given) — lower, 0.979%
- O=C(c1n[nH]cc1Cl)N1CCOC(Cc2cccc(C(F)(F)F)c2)C1 (stereo not given) — lower, 4.19%
- Cc1cc(N(C)Cc2cc(C(C)(C)C)n[nH]2)nc(-c2cccnc2)n1 — lower, 19.9%
- O=C(CCn1cc(Cl)cn1)N1CCC2(CC1)[C@H](O)C[C@@H]2OCCO — lower, 19.6%
- CCC(C)c1ccc(NC(=O)C2CCN(C(=O)N(C)C)CC2)cc1 (stereo not given) — lower, -7.29%
- Cc1cnc(C)c(N2CCN(CCCc3ccncc3)CC2)n1 — lower, -15.4%
- O=C1CC2(CCN(CCCF)CC2)CN1Cc1cc(F)cc(F)c1 — lower, 16.3%
- CN(C)c1ccc(CNC2=NCCCN2)cc1 — lower, -39.9%
- Cc1cccc(CN2CCc3c(COCC(=O)N(C)C)nn(C)c3C2)n1 — lower, -120%
- Cn1ccnc1NC[C@@H]1CCC[C@@H]2CN(CC3CC3)C[C@@H]21 — lower, 16%
- c1ccc(N2CCOC3(CCCN(c4ncccn4)C3)C2)nc1 (stereo not given) — lower, -103%
- O=S1(=O)c2ccccc2C2(CCN(Cc3cccnc3)C2)N1CC1CC1 (stereo not given) — lower, -68.7%
- O=C1CCCC2=Nc3nonc3NC(c3cc(Cl)ccc3F)C12 (stereo not given) — lower, 35.5%
